Test results reported in ChEMBL document CHEMBL5303300, “EUbOPEN Chemogenomics Library - Multiplex” (2023).
Several values for one entry are separate records, joined by “and”; a condition that tells them apart may be missing. Identical values can stand only once.

Tested on: HEK-293T
Assay: Multiplex assay against HEK293T
Format: toxicity, cell-based
Conditions: human, number of replicates 2
Outline: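 Live cells were stained at seeding with Hoechst33342, BioTracker Green Microtubule Cytoskeleton Dye, MitoTracker Red and Annexin V Alexa Fluor 680, then imaged on a CQ1 microscope at 37°C and 5% CO2 after compound addition. CellPathfinder machine-learning gating split cells into Hoechst high-intensity objects or normal cells. Normal cells were split into healthy, pyknosed or fragmented nuclei, and pyknosed cells into mitotic or apoptotic. Tubulin, mitochondrial-mass and membrane-permeability phenotypes are per cents of healthy-nucleus cells.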

[1] = 12 h, 1 µM, compound concentration 1 uM
[2] = 12 h, 10 µM, compound concentration 10 uM
[3] = 24 h, 1 µM, compound concentration 1 uM
[4] = 24 h, 10 µM, compound concentration 10 uM
[5] = 48 h, 1 µM, compound concentration 1 uM
[6] = 48 h, 10 µM, compound concentration 10 uM

CCN(CC)C/C=C/C(=O)Nc1cc2c(Nc3ccc(F)c(Cl)c3)ncnc2cc1OCC1CC1 was tested, and the “Population Apoptotic (%)” value [1] was 61% and 46%, the “Population Fragmented Nuclei (%)” value [1] was 3% and 4% and the “Population Healthy Nuclei (%)” value [1] was 79%. For the same molecule, the “Population Hoechst High Intensity Objects (%)” value [1] was 4% and 7%, the “Population Membrane Permeable-Phenotype (%)” value [1] was 6% and 5% and the “Population Mitochondria Different-Phenotype (%)” value [1] was 26% and 30%. For the same molecule, the “Population Mitotic Cells (%)” value [1] was 38% and 53%, the “Population Normal (%)” value [1] was 95% and 92% and the “Population Pyknosed Nuclei (%)” value [1] was 17% and 15%. For the same molecule, the “Population Tubulin-Different-Phenotype (%)” value [1] was 81% and 90%, the “Total Cell Count” value [1] was 435 and 525 and the “Population Apoptotic (%)” value [2] was 81% and 84%. The “Population Fragmented Nuclei (%)” value [2] was 1% and 6%, the “Population Healthy Nuclei (%)” value [2] was 68% and 69% and the “Population Hoechst High Intensity Objects (%)” value [2] was 8% and 6%. The “Population Membrane Permeable-Phenotype (%)” value [2] was 4% and 3%, the “Population Mitochondria Different-Phenotype (%)” value [2] was 76% and 83% and the “Population Mitotic Cells (%)” value [2] was 18% and 15%. The “Population Normal (%)” value [2] was 91% and 93%, the “Population Pyknosed Nuclei (%)” value [2] was 29% and 23% and the “Population Tubulin-Different-Phenotype (%)” value [2] was 84% and 78%. For the same molecule, the “Total Cell Count” value [2] was 283 and 298, the “Population Apoptotic (%)” value [3] was 50% and the “Population Fragmented Nuclei (%)” value [3] was 5% and 6%. For the same molecule, the “Population Healthy Nuclei (%)” value [3] was 81% and 84%, the “Population Hoechst High Intensity Objects (%)” value [3] was 6% and 9% and the “Population Membrane Permeable-Phenotype (%)” value [3] was 4% and 5%. The “Population Mitochondria Different-Phenotype (%)” value [3] was 14% and 19%, the “Population Mitotic Cells (%)” value [3] was 50% and 49% and the “Population Normal (%)” value [3] was 93% and 90%. For the same molecule, the “Population Pyknosed Nuclei (%)” value [3] was 12% and 8%, the “Population Tubulin-Different-Phenotype (%)” value [3] was 59% and 72% and the “Total Cell Count” value [3] was 687 and 743. For the same molecule, the “Population Apoptotic (%)” value [4] was 84% and 81%, the “Population Fragmented Nuclei (%)” value [4] was 2% and 4% and the “Population Healthy Nuclei (%)” value [4] was 47% and 45%. The “Population Hoechst High Intensity Objects (%)” value [4] was 10%, the “Population Membrane Permeable-Phenotype (%)” value [4] was 2% and 1% and the “Population Mitochondria Different-Phenotype (%)” value [4] was 92% and 93%. For the same molecule, the “Population Mitotic Cells (%)” value [4] was 15% and 18%, the “Population Normal (%)” value [4] was 89% and the “Population Pyknosed Nuclei (%)” value [4] was 49%. For the same molecule, the “Population Tubulin-Different-Phenotype (%)” value [4] was 88% and 77%, the “Total Cell Count” value [4] was 274 and 323 and the “Population Apoptotic (%)” value [5] was 30%. The “Population Fragmented Nuclei (%)” value [5] was 9%, the “Population Healthy Nuclei (%)” value [5] was 84% and the “Population Hoechst High Intensity Objects (%)” value [5] was 9% and 7%. The “Population Membrane Permeable-Phenotype (%)” value [5] was 4% and 6%, the “Population Mitochondria Different-Phenotype (%)” value [5] was 5% and 2% and the “Population Mitotic Cells (%)” value [5] was 69%. For the same molecule, the “Population Normal (%)” value [5] was 90% and 92%, the “Population Pyknosed Nuclei (%)” value [5] was 5% and 6% and the “Population Tubulin-Different-Phenotype (%)” value [5] was 53% and 34%. The “Total Cell Count” value [5] was 1264 and 1265, the “Population Apoptotic (%)” value [6] was 84% and 87% and the “Population Fragmented Nuclei (%)” value [6] was 7% and 11%. For the same molecule, the “Population Healthy Nuclei (%)” value [6] was 32% and 33%, the “Population Hoechst High Intensity Objects (%)” value [6] was 8% and 15% and the “Population Membrane Permeable-Phenotype (%)” value [6] was 5% and 2%. For the same molecule, the “Population Mitochondria Different-Phenotype (%)” value [6] was 87% and 94%, the “Population Mitotic Cells (%)” value [6] was 15% and 12% and the “Population Normal (%)” value [6] was 91% and 84%. For the same molecule, the “Population Pyknosed Nuclei (%)” value [6] was 59% and 55%, the “Population Tubulin-Different-Phenotype (%)” value [6] was 84% and 80% and the “Total Cell Count” value [6] was 396 and 360.

COc1ccc2cc(S(=O)(=O)N[C@H](CC(=O)N[C@H](Cc3ccc(CN4[C@H](C)CCC[C@@H]4C)cc3)C(=O)N(C)C(C)C)c3ccc4c(c3)OCO4)ccc2c1.Cl was tested, and the “Population Apoptotic (%)” value [1] was 40% and 62%, the “Population Fragmented Nuclei (%)” value [1] was 2% and 1% and the “Population Healthy Nuclei (%)” value [1] was 85% and 84%. For the same molecule, the “Population Hoechst High Intensity Objects (%)” value [1] was 5% and 6%, the “Population Membrane Permeable-Phenotype (%)” value [1] was 5% and the “Population Mitochondria Different-Phenotype (%)” value [1] was 29% and 26%. The “Population Mitotic Cells (%)” value [1] was 59% and 37%, the “Population Normal (%)” value [1] was 94% and 93% and the “Population Pyknosed Nuclei (%)” value [1] was 11% and 13%. The “Population Tubulin-Different-Phenotype (%)” value [1] was 86% and 85%, the “Total Cell Count” value [1] was 531 and 472 and the “Population Apoptotic (%)” value [2] was 76% and 70%. For the same molecule, the “Population Fragmented Nuclei (%)” value [2] was 1% and 3%, the “Population Healthy Nuclei (%)” value [2] was 82% and 83% and the “Population Hoechst High Intensity Objects (%)” value [2] was 10% and 9%. For the same molecule, the “Population Membrane Permeable-Phenotype (%)” value [2] was 1% and 4%, the “Population Mitochondria Different-Phenotype (%)” value [2] was 82% and 70% and the “Population Mitotic Cells (%)” value [2] was 23% and 29%. For the same molecule, the “Population Normal (%)” value [2] was 89% and 90%, the “Population Pyknosed Nuclei (%)” value [2] was 15% and 12% and the “Population Tubulin-Different-Phenotype (%)” value [2] was 85% and 82%. For the same molecule, the “Total Cell Count” value [2] was 395 and 352, the “Population Apoptotic (%)” value [3] was 52% and 56% and the “Population Fragmented Nuclei (%)” value [3] was 5%. For the same molecule, the “Population Healthy Nuclei (%)” value [3] was 86% and 83%, the “Population Hoechst High Intensity Objects (%)” value [3] was 6% and 9% and the “Population Membrane Permeable-Phenotype (%)” value [3] was 4%. The “Population Mitochondria Different-Phenotype (%)” value [3] was 19% and 22%, the “Population Mitotic Cells (%)” value [3] was 47% and 43% and the “Population Normal (%)” value [3] was 93% and 90%. For the same molecule, the “Population Pyknosed Nuclei (%)” value [3] was 7% and 10%, the “Population Tubulin-Different-Phenotype (%)” value [3] was 74% and 73% and the “Total Cell Count” value [3] was 766 and 588. The “Population Apoptotic (%)” value [4] was 80% and 69%, the “Population Fragmented Nuclei (%)” value [4] was 2% and 5% and the “Population Healthy Nuclei (%)” value [4] was 76% and 75%. The “Population Hoechst High Intensity Objects (%)” value [4] was 10% and 15%, the “Population Membrane Permeable-Phenotype (%)” value [4] was 1% and 2% and the “Population Mitochondria Different-Phenotype (%)” value [4] was 88% and 86%. The “Population Mitotic Cells (%)” value [4] was 19% and 30%, the “Population Normal (%)” value [4] was 89% and 84% and the “Population Pyknosed Nuclei (%)” value [4] was 20% and 19%. The “Population Tubulin-Different-Phenotype (%)” value [4] was 78% and 75%, the “Total Cell Count” value [4] was 417 and 393 and the “Population Apoptotic (%)” value [5] was 18% and 44%. The “Population Fragmented Nuclei (%)” value [5] was 10% and 8%, the “Population Healthy Nuclei (%)” value [5] was 84% and 85% and the “Population Hoechst High Intensity Objects (%)” value [5] was 8% and 9%. For the same molecule, the “Population Membrane Permeable-Phenotype (%)” value [5] was 6% and 3%, the “Population Mitochondria Different-Phenotype (%)” value [5] was 5% and 4% and the “Population Mitotic Cells (%)” value [5] was 81% and 55%. For the same molecule, the “Population Normal (%)” value [5] was 91% and 90%, the “Population Pyknosed Nuclei (%)” value [5] was 4% and 6% and the “Population Tubulin-Different-Phenotype (%)” value [5] was 44% and 41%. The “Total Cell Count” value [5] was 1592 and 1105, the “Population Apoptotic (%)” value [6] was 88% and 78% and the “Population Fragmented Nuclei (%)” value [6] was 6% and 9%. The “Population Healthy Nuclei (%)” value [6] was 81% and 80%, the “Population Hoechst High Intensity Objects (%)” value [6] was 14% and 17% and the “Population Membrane Permeable-Phenotype (%)” value [6] was 2% and 3%. The “Population Mitochondria Different-Phenotype (%)” value [6] was 78% and 79%, the “Population Mitotic Cells (%)” value [6] was 12% and 21% and the “Population Normal (%)” value [6] was 85% and 82%. The “Population Pyknosed Nuclei (%)” value [6] was 11% and 10%, the “Population Tubulin-Different-Phenotype (%)” value [6] was 84% and 87% and the “Total Cell Count” value [6] was 498 and 427.
